TRPC4 inh = inhibitors of mouse TRPC4 channel, primary screen, Fluo4 calcium, HEK293 TRPC4beta/mu-opioid cells; DAMGO-evoked Fluo4 calcium flux; active compounds read low; B-score at 10 µM; 300,000 compounds, 0.39% hits; AID 2247, 2010;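 active means B-score over 3 SD under the library average, no early fluorescence shift, positive overall ratio signal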
Target sequence (Q9QUQ5 whole entry, looked up): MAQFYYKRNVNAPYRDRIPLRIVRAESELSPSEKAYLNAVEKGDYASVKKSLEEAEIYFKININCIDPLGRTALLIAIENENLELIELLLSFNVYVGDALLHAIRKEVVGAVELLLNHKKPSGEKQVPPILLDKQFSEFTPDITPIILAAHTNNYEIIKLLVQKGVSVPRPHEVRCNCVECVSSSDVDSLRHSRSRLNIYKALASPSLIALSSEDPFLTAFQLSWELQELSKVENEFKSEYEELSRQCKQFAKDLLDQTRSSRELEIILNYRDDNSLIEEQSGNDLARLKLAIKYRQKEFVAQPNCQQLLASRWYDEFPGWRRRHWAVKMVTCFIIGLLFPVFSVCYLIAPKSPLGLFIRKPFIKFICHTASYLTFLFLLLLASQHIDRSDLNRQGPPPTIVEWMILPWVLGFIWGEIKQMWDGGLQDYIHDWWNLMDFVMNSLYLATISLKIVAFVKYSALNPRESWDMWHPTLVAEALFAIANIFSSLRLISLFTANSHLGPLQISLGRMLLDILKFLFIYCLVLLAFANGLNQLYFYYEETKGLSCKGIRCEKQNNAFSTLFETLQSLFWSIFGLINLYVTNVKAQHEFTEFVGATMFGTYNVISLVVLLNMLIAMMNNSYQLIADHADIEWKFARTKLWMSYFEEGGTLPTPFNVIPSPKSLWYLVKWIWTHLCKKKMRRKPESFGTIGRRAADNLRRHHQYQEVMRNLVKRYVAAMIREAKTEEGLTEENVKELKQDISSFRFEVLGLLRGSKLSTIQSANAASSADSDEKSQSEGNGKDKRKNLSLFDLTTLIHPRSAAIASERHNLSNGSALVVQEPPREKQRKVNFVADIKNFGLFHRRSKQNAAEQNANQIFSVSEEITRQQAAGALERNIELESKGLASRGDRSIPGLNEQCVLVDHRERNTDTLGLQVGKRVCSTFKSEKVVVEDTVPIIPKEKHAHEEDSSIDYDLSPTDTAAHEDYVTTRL
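Material: HEK293 cells with stable TRPC4beta plus mu-opioid receptor expression / Probe or stimulus: DAMGO in two steps, submaximal then maximal / Compound: single concentration per test compound / Technique: kinetic Fluo4 fluorescence imaging of calcium influx / Read-out: per-well B score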
TRPC6 inhibitor = mouse TRPC6 channel inhibitors, primary screen, cell-based, HEK293, membrane potential dye; ACh-evoked depolarization; active compounds read low; Short transient receptor potential channel 6 (Mus musculus), Q61143; B-score at 10 µM; 310,000 compounds, 1.1% hits;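 active means B-score under library mean minus 3 SD, initial fluorescence not abnormally high, positive integrated signal ratio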;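 further: B-score derived from integrated fluorescence ratio over the kinetic read; more negative B-score means stronger inhibition of depolarization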
Platelet DG rel = inhibitors of platelet dense granule secretion, primary screen, cell-based, MLPCN, human platelets. 300,000 compounds, 0.22% hits. human platelet-rich plasma, SFLLRN dense granule ATP release, luminescence. AID 1663, 2009. inhibition, %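 (compounds screened at 7.5 µM in platelet-rich plasma)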;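 active means mean replicate score, as percent of positive control, at or above 50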
TRPC6 activator = mouse TRPC6 channel activators, primary screen, cell-based, HEK293, membrane potential dye; Short transient receptor potential channel 6 (Mus musculus), Q61143; HEK293-TRPC6 membrane potential dye fluorescence; active compounds read high; B-score at 10 µM; 310,000 compounds, 0.13% hits;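 active means B-score of the integrated fluorescence ratio above library mean plus 3 SD, and starting fluorescence ratio within library mean plus 5 SD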;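 further: higher score means more depolarization so channel activation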
TRPC4 PAM = positive allosteric modulators of TRPC4, primary screen, cell-based, mouse TRPC4beta, HEK293 mu-opioid, Fluo-4 calcium | AID 2227, 2009 | B-score at 10 µM | DAMGO EC20, Fluo-4 Ca2+ flux; active compounds read high | 310,000 compounds, 0.42% hits;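 active means B-score of calcium response area above 5 SD of library B-scores, with initial fluorescence ratio within 5 SD of library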;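 further: B-score of integrated fluorescence ratio over time as area under calcium response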
TRPC4 act = activators of mouse TRPC4 channel, primary screen, Fluo4 calcium, HEK293 TRPC4beta/mu-opioid cells. Short transient receptor potential channel 4 (Mus musculus), Q9QUQ5. Fluo4 calcium fluorescence; active compounds read high. B-score at 10 µM. 310,000 compounds, 0.49% hits. AID 2237, 2010;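 active means B-score above 5 SD of library B-scores, and initial fluorescence ratio not above library mean plus 5 SD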;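 further: positive B-score marks a calcium rise read as TRPC4 activation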
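System: HEK293 cells stably co-expressing mouse TRPC4beta and mu-opioid receptor; Schedule: Fluo4 dye loading 45 min at room temperature, 110 s recording; Detection: Fluo4 fluorescence, kinetic; Evaluation: B-scored integrated calcium fluorescence ratio; Controls: buffer (low) and maximal DAMGO (high).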
Numbers without * were called inactive; i = inactive; . = not tested or not shown. Rows were chosen to be rich in hits. Some 2.5% of all compounds tested hit in one or more screens of this group.

SMILES	TRPC4 inh	TRPC6 inhibitor	Platelet DG rel	TRPC6 activator	TRPC4 PAM	TRPC4 act
COc1ccccc1C1CCN(C(=O)c2ccccc2)CC1	i	i	-1.1	i	i	i
O=c1[nH]c(CN2CCN(c3ccc([N+](=O)[O-])cc3)CC2)nc2ccsc12	i	i	0.8	i	i	i
O=c1nccc(N/N=C/c2ccccc2O)[nH]1	i	i	62.5*	i	i	i
Cc1cccc(Cl)c1OCCCCn1ccnc1	.	i	2.2	i	i	77*
COc1cccc(CNC(=O)c2ccccc2NC(=O)C2=C(C)OCCS2)c1	i	i	-10.3	i	i	i
CCOC(=O)Cc1ccc2sc(-c3ccccc3)nc2c1	i	i	55.1*	i	i	i
Cc1cc(C)cc(NC(=O)c2nnn(Cc3cc(C)ccc3C)c2N)c1	i	i	11.5	i	17*	i
NCCNC(=O)c1c(NC(=O)c2ccccc2)sc2c1CCCC2	i	i	2.2	i	i	175*
Cc1ccc(C)c(NC(=O)c2cc(=O)c3ccccc3o2)c1	i	i	-10.9	i	12*	i
COc1ccc(N2C(=O)CSC23C(=O)Nc2ccccc23)cc1 (configuration not stated)	i	i	-3.5	i	i	i
CC1CC(C)CN(CCCNS(=O)(=O)c2cc(Br)cc3c2N(C(=O)C2CC2)CC3)C1 (configuration not stated)	i	i	-3.3	i	i	115*
Cc1cc(C)c(S(=O)(=O)c2ccccc2C)c(OCC(C)(C)C)n1	-6*	i	0.7	i	i	i
COC(=O)c1sc(NC(=O)c2c(C)noc2C)nc1C	i	i	52.7*	i	i	i
CCOC(=O)c1sc(=S)n(-c2ccccc2)c1SC	i	i	2.0	i	i	i
COc1ccc2nc(NC(=O)c3ccoc3C)sc2c1	i	i	91.4*	i	i	i
O=C(O)c1ccc(/C=C2\SC(=Nc3ccccc3)N(c3ccccc3)C2=O)cc1	i	i	-12.7	i	i	i
Nc1ncnc(Nc2ccccc2)n1	i	i	-3.7	i	i	i
CNCCCOc1cc(C)cc(C)c1C	i	i	-1.3	i	i	153*
CCCn1nc(C(=O)NC2CCCc3ccccc32)c2ccccc2c1=O (configuration not stated)	i	i	-6.2	i	23*	i
O=C(CNC(=O)c1ccco1)OCC(=O)c1ccc(Cl)cc1	i	i	-4.1	i	i	i
COc1ccc(-c2[nH]ncc2CN(CCO)CC23CC4CC(CC(C4)C2)C3)c(OC)c1	i	i	1.1	i	i	i
COc1ccc(NC(C#N)c2ccccc2OCc2ccccc2)cc1 (configuration not stated)	i	i	-2.1	i	10*	i
O=C(C1CC1)N1CCc2cc(Br)cc(S(=O)(=O)NCCCN3CCCC3)c21	i	i	2.9	i	i	60*
Cc1ccc(CN2CCSc3ccc(C(=O)NCCCN4CCOCC4)cc32)cc1	i	i	2.1	i	i	i
CC1CCCCC1NC(=O)c1cc2ccccc2o1 (configuration not stated)	i	i	12.3	i	30*	i
SMILES	TRPC4 inh	TRPC6 inhibitor	Platelet DG rel	TRPC6 activator	TRPC4 PAM	TRPC4 act
N/C(=N\OC(=O)c1ccc(Cl)cc1Cl)c1ccccn1	i	i	55.9*	i	i	i
CN(C)CCCN(C(=O)c1sc2ccccc2c1Cl)c1nc2c(F)cccc2s1	i	i	-2.5	i	i	i
Cc1oc(-c2ccc(Cl)cc2)cc1C(=O)/C(C#N)=C/Nc1ccccc1	i	i	-1.6	i	i	i
O=[N+]([O-])c1c(Nc2ccccn2)cc(Cl)c2nonc12	i	i	59.4*	i	i	i
Cc1cc(C)c(C#N)c(Nc2ccc3c(c2)OCCO3)n1	i	i	18.7	i	i	i
c1ccc(CN2CCN(c3nc4ccccc4s3)CC2)cc1	i	i	5.5	i	17*	i
Cc1ccc(NCC(=O)Nc2ccc(Br)cc2)cc1F	i	i	-3.3	i	i	i
N#Cc1c(-c2cccs2)nc(SCc2ccc(Cl)cc2)[nH]c1=O	-7*	i	-0.6	i	15*	i
CC1CCCN(CCCNS(=O)(=O)c2cc(Br)cc3c2N(C(=O)C2CC2)CC3)C1 (configuration not stated)	i	i	-1.0	i	i	73*
Clc1ccc(SCCCCn2ccnc2)cc1	i	i	4.4	i	i	75*
COc1ccc(CC(=O)NNC(=O)CSc2ccc(C)cc2)cc1	i	i	2.5	i	i	i
O=C(Cc1nc2ccccc2[nH]1)c1ccc([N+](=O)[O-])cc1	-6*	i	5.4	i	i	i
Cc1ccc(C)c(Cn2nnc(C(=O)Nc3ccc4c(c3)OCCO4)c2N)c1	i	i	4.8	i	i	i
CCN1CCN(c2nc3c(c(=O)[nH]c(=O)n3C)n2CCCc2ccccc2)CC1	i	i	-2.0	i	i	i
Oc1c(Cl)cc(Cl)cc1Sc1cc(Cl)cc(Cl)c1O	i	-8.38*	-0.6	i	i	86*
CC1CCCN(CCCN2C(=O)C3C(C(=O)Nc4ccc(Cl)cc4)C4C=CC3(O4)C2C(=O)NC2CCCCC2)C1 (configuration not stated)	-6*	i	-2.0	i	i	i
O=C(O)CCC(=O)N1CCN(c2nc3ccccc3s2)CC1	i	i	6.8	i	20*	i
C=CCN1C(=O)SC(Cc2cccc(OC)c2O)C1=O (configuration not stated)	i	i	-8.3	i	i	i
CC(=O)c1c2c3c(cccc3n(C)c1=O)C(=O)c1ccccc1-2	i	i	18.2	i	i	i
Cc1ccc(-n2c(SCc3ccc(C(=O)O)cc3)nnc2-c2ccncc2)cc1	i	i	-0.1	i	i	i
CCCN(CCC)CCCNS(=O)(=O)c1ccc2c(c1)oc(=O)n2C	i	i	-5.9	i	i	56*
Oc1ccc(-c2[nH]ncc2-c2cccc3cccnc23)c(O)c1	i	i	12.0	i	i	i

Screening data from PubChem.
